# Results published in ChEMBL document CHEMBL4689842, “EUbOPEN Chemogenomics Library wave 1” (2021).
# Test system: Fibroblast
# Experiment: Multiplex assay against human fibroblast
# Format: toxicity, cell-based
# Summary of the method: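 Compound was added to live cells that had been stained at seeding with Hoechst33342, BioTracker Green Microtubule Cytoskeleton Dye, MitoTracker Red and Annexin V Alexa Fluor 680, and imaging followed on a CQ1 microscope at 37°C and 5% CO2. CellPathfinder machine-learning gating divided cells into Hoechst high-intensity objects or normal cells, normal cells into healthy, pyknosed or fragmented nuclei, and pyknosed cells into mitotic or apoptotic. Tubulin, mitochondrial-mass and membrane-permeability phenotypes are per cents of healthy-nucleus cells.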
# [1] = 12 h, 1 µM, compound concentration 1 uM, replicate 1
# [2] = 12 h, 1 µM, compound concentration 1 uM, replicate 2
# [3] = 12 h, 10 µM, compound concentration 10 uM, replicate 1
# [4] = 12 h, 10 µM, compound concentration 10 uM, replicate 2
# [5] = 24 h, 1 µM, compound concentration 1 uM, replicate 1
# [6] = 24 h, 1 µM, compound concentration 1 uM, replicate 2
# [7] = 24 h, 10 µM, compound concentration 10 uM, replicate 1
# [8] = 24 h, 10 µM, compound concentration 10 uM, replicate 2
# [9] = 48 h, 1 µM, compound concentration 1 uM, replicate 1
# [10] = 48 h, 1 µM, compound concentration 1 uM, replicate 2
# [11] = 48 h, 10 µM, compound concentration 10 uM, replicate 1
# [12] = 48 h, 10 µM, compound concentration 10 uM, replicate 2
compound,measurement,setting,value
CCCSc1nc(N[C@@H]2C[C@H]2c2ccc(F)c(F)c2)c2nnn([C@@H]3C[C@H](OCCO)[C@@H](O)[C@H]3O)c2n1 [TICAGRELOR],Population Apoptotic (%),[1],55%
same,Population Fragmented Nuclei (%),[1],17%
same,Population Healthy Nuclei (%),[1],48%
same,Population Hoechst High Intensity Objects (%),[1],9%
same,Population Membrane Permeable-Phenotype (%),[1],21%
same,Population Mitochondria Different-Phenotype (%),[1],5%
same,Population Mitotic Cells (%),[1],44%
same,Population Normal (%),[1],90%
same,Population Pyknosed Nuclei (%),[1],33%
same,Population Tubulin-Different-Phenotype (%),[1],46%
same,Total Cell Count,[1],179
same,Population Apoptotic (%),[2],66%
same,Population Fragmented Nuclei (%),[2],1%
same,Population Healthy Nuclei (%),[2],93%
same,Population Hoechst High Intensity Objects (%),[2],5%
same,Population Membrane Permeable-Phenotype (%),[2],5%
same,Population Mitochondria Different-Phenotype (%),[2],18%
same,Population Mitotic Cells (%),[2],33%
same,Population Normal (%),[2],94%
same,Population Pyknosed Nuclei (%),[2],4%
same,Population Tubulin-Different-Phenotype (%),[2],13%
same,Total Cell Count,[2],82
same,Population Apoptotic (%),[3],56%
same,Population Fragmented Nuclei (%),[3],29%
same,Population Healthy Nuclei (%),[3],27%
same,Population Hoechst High Intensity Objects (%),[3],12%
same,Population Membrane Permeable-Phenotype (%),[3],12%
same,Population Mitochondria Different-Phenotype (%),[3],78%
same,Population Mitotic Cells (%),[3],43%
same,Population Normal (%),[3],87%
same,Population Pyknosed Nuclei (%),[3],43%
same,Population Tubulin-Different-Phenotype (%),[3],90%
same,Total Cell Count,[3],139
same,Population Apoptotic (%),[4],75%
same,Population Fragmented Nuclei (%),[4],7%
same,Population Healthy Nuclei (%),[4],79%
same,Population Hoechst High Intensity Objects (%),[4],11%
same,Population Membrane Permeable-Phenotype (%),[4],43%
same,Population Mitochondria Different-Phenotype (%),[4],98%
same,Population Mitotic Cells (%),[4],25%
same,Population Normal (%),[4],88%
same,Population Pyknosed Nuclei (%),[4],12%
same,Population Tubulin-Different-Phenotype (%),[4],96%
same,Total Cell Count,[4],67
same,Population Apoptotic (%),[5],43%
same,Population Fragmented Nuclei (%),[5],18%
same,Population Healthy Nuclei (%),[5],62%
same,Population Hoechst High Intensity Objects (%),[5],9%
same,Population Membrane Permeable-Phenotype (%),[5],26%
same,Population Mitochondria Different-Phenotype (%),[5],12%
same,Population Mitotic Cells (%),[5],56%
same,Population Normal (%),[5],90%
same,Population Pyknosed Nuclei (%),[5],19%
same,Population Tubulin-Different-Phenotype (%),[5],50%
same,Total Cell Count,[5],172
same,Population Apoptotic (%),[6],57%
same,Population Fragmented Nuclei (%),[6],3%
same,Population Healthy Nuclei (%),[6],87%
same,Population Hoechst High Intensity Objects (%),[6],2%
same,Population Membrane Permeable-Phenotype (%),[6],4%
same,Population Mitochondria Different-Phenotype (%),[6],20%
same,Population Mitotic Cells (%),[6],42%
same,Population Normal (%),[6],97%
same,Population Pyknosed Nuclei (%),[6],8%
same,Population Tubulin-Different-Phenotype (%),[6],11%
same,Total Cell Count,[6],81
same,Population Apoptotic (%),[7],55%
same,Population Fragmented Nuclei (%),[7],27%
same,Population Healthy Nuclei (%),[7],33%
same,Population Hoechst High Intensity Objects (%),[7],16%
same,Population Membrane Permeable-Phenotype (%),[7],18%
same,Population Mitochondria Different-Phenotype (%),[7],67%
same,Population Mitotic Cells (%),[7],44%
same,Population Normal (%),[7],83%
same,Population Pyknosed Nuclei (%),[7],38%
same,Population Tubulin-Different-Phenotype (%),[7],94%
same,Total Cell Count,[7],133
same,Population Apoptotic (%),[8],83%
same,Population Fragmented Nuclei (%),[8],7%
same,Population Healthy Nuclei (%),[8],73%
same,Population Hoechst High Intensity Objects (%),[8],8%
same,Population Membrane Permeable-Phenotype (%),[8],65%
same,Population Mitochondria Different-Phenotype (%),[8],97%
same,Population Mitotic Cells (%),[8],16%
same,Population Normal (%),[8],91%
same,Population Pyknosed Nuclei (%),[8],19%
same,Population Tubulin-Different-Phenotype (%),[8],97%
same,Total Cell Count,[8],80
same,Population Apoptotic (%),[9],44%
same,Population Fragmented Nuclei (%),[9],25%
same,Population Healthy Nuclei (%),[9],55%
same,Population Hoechst High Intensity Objects (%),[9],9%
same,Population Membrane Permeable-Phenotype (%),[9],16%
same,Population Mitochondria Different-Phenotype (%),[9],5%
same,Population Mitotic Cells (%),[9],55%
same,Population Normal (%),[9],90%
same,Population Pyknosed Nuclei (%),[9],19%
same,Population Tubulin-Different-Phenotype (%),[9],36%
same,Total Cell Count,[9],167
same,Population Apoptotic (%),[10],66%
same,Population Fragmented Nuclei (%),[10],27%
same,Population Healthy Nuclei (%),[10],68%
same,Population Hoechst High Intensity Objects (%),[10],10%
same,Population Membrane Permeable-Phenotype (%),[10],18%
same,Population Mitochondria Different-Phenotype (%),[10],3%
same,Population Mitotic Cells (%),[10],33%
same,Population Normal (%),[10],89%
same,Population Pyknosed Nuclei (%),[10],3%
same,Population Tubulin-Different-Phenotype (%),[10],57%
same,Total Cell Count,[10],88
same,Population Apoptotic (%),[11],69%
same,Population Fragmented Nuclei (%),[11],50%
same,Population Healthy Nuclei (%),[11],31%
same,Population Hoechst High Intensity Objects (%),[11],20%
same,Population Membrane Permeable-Phenotype (%),[11],22%
same,Population Mitochondria Different-Phenotype (%),[11],62%
same,Population Mitotic Cells (%),[11],30%
same,Population Normal (%),[11],79%
same,Population Pyknosed Nuclei (%),[11],18%
same,Population Tubulin-Different-Phenotype (%),[11],90%
same,Total Cell Count,[11],159
same,Population Apoptotic (%),[12],75%
same,Population Fragmented Nuclei (%),[12],32%
same,Population Healthy Nuclei (%),[12],61%
same,Population Hoechst High Intensity Objects (%),[12],5%
same,Population Membrane Permeable-Phenotype (%),[12],2%
same,Population Mitochondria Different-Phenotype (%),[12],84%
same,Population Mitotic Cells (%),[12],25%
same,Population Normal (%),[12],94%
same,Population Pyknosed Nuclei (%),[12],6%
same,Population Tubulin-Different-Phenotype (%),[12],92%
same,Total Cell Count,[12],135
